Screening results from PubChem BioAssay.
Autophagy mod: autophagy modulators in MEF cells, primary screen, imaging, high-content, MEF GFP-LC3; MEF GFP-LC3 puncta imaging; test concentration mostly 10 µM; calls only at 10 µM (by protocol); hit rate 0.98% among 190,000; AID 463193, 2010;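 active means percentage of spot-positive cells more than 3 SD above its plate mean, without a fluorescence outlier flag or 80% toxicity; inconclusive means no clear call, values can overlap the other calls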;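 further: spot-positive cell cutoff set from DMSO-treated cells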
Dynein cargo inh: inhibitors of GR-EGFP nuclear translocation, primary screen, dynein cargo transport inhibitor project, imaging, high-content, 3617.4 mouse cells; test concentration mostly 20 µM; stimulated with dexamethasone, 1 µM; stronger effect = lower value; z-score, hits read low; hit rate 0.47% among 220,000; AID 1381, 2008;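 active means plate z-score of nuclear minus cytoplasmic receptor signal below a set negative limit, without overly bright fluorescence or cell loss, cut at about -3.5 in these data, passing the limit was not always enough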;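 further: z-score of nuclear minus cytoplasmic ring GR-EGFP intensity difference per well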
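Buffer or medium: tet-free medium with charcoal-stripped serum / Also added: dexamethasone agonist, 1.0 µM final, for 30 min / Timing: induction 48 h, compound 1 h, agonist 30 min / Measured by: high-content fluorescence imaging after fixation / Read-out: nuclear-to-cytoplasmic GR-EGFP distribution per well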
Ins promoter up: insulin promoter activators in MIN6 cells, imaging, high-content screening, mouse beta cells; hit rate 0.3% among 190,000; MIN6 insulin promoter-GFP reporter; stronger effect = higher value; z-score at 5 µM;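 active means z-score above 3 at 5 µM with at least 500 cells counted in the well; inconclusive means wells under 500 cells, flagged as cytotoxic or low count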
INS promoter inh: inhibitors of insulin promoter-driven GFP, primary screen, imaging, TRM-6 cells (human fetal islet line), eGFP reporter, cell count | inhibition, % at 2 µM | reporter expression induced with tamoxifen | AID 1273, 2008 | hit rate 0.9% among 130,000;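 active means inhibition above the mean plus 3 SD, with well images judged a real hit on visual review, cut at about 60% in these data, passing the limit was not always enough; inconclusive means inhibition over the cutoff but images rejected on review; inactive means inhibition not above the cutoff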
PERK inhibitor: block of dimerizer-induced PERK translation repression, primary screen, PERK inhibitor project, CHO PERK-DD cells, SEAP luminescence, HTS | Eukaryotic translation initiation factor 2-alpha kinase 3 (Homo sapiens), Q9NZJ5 | CHO PERK-DD fusion, SEAP luminescence translation reporter | inhibition, % at 5.6 µM | hit rate 0.17% among 220,000 | AID 1416, 2008;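 active means inhibition above the mean inhibition of all tested compounds plus 3 SD, set separately per screening campaign, cut at about 2.9% in these data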;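 further: PERK kinase domain activated by AP20187 dimerizer at 100 nM; 0% = DMSO with dimerizer and 100% = rapamycin at 8.4 µM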
Target sequence (Q9NZJ5 whole entry, looked up, the tested form may be a part): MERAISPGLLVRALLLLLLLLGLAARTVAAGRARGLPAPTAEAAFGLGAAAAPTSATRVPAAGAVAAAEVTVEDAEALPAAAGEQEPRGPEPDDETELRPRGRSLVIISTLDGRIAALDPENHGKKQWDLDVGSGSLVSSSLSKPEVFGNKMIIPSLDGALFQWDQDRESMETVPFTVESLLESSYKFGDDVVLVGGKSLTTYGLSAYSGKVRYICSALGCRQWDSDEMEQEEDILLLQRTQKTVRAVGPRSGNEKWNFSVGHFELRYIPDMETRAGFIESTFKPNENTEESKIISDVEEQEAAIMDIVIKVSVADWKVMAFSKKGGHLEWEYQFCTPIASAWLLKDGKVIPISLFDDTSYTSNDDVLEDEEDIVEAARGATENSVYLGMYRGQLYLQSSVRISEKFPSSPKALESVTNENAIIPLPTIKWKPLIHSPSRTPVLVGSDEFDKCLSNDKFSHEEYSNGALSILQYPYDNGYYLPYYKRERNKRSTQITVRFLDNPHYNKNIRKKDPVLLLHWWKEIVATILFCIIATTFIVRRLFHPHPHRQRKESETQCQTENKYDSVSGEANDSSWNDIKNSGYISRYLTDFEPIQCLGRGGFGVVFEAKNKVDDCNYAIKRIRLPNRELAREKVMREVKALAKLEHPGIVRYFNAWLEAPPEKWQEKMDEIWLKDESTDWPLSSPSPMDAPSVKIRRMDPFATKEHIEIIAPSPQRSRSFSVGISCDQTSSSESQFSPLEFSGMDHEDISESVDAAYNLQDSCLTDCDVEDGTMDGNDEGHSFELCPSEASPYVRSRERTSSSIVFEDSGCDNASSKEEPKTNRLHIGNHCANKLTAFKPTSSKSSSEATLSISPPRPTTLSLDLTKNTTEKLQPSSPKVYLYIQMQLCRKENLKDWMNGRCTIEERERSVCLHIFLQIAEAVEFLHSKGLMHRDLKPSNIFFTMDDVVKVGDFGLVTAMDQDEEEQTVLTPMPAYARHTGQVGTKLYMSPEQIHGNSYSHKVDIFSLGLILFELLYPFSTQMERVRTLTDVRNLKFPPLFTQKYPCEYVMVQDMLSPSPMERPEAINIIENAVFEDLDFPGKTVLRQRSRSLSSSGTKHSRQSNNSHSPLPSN
Dynein inh conf: dynein cargo transport inhibitors, GR-EGFP translocation, confirmation, imaging, high-content imaging, GR-EGFP cells. shares compounds with Dynein cargo inh. 3617.4 GR-EGFP nuclear translocation imaging, dexamethasone-induced. calls only at 20 µM. hit rate 69% among 1,000;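 active means inhibition of receptor movement into the nucleus at or above a set limit in both runs, with normal cell brightness and cell count; inconclusive means limit reached in only one run, brightness and count normal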;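 further: dexamethasone at 1 µM final in well for 30 min; nuclear minus cytoplasmic GR-EGFP mean intensity difference in channel 2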
Starred values were filed as active, the others as inactive; i = inactive; ? = inconclusive; . = not tested or not shown; + = active, no number. Rows were chosen to be rich in hits. Some 2.1% of all compounds tested hit in one or more screens of this group.

SMILES	Autophagy mod	Dynein cargo inh	Ins promoter up	INS promoter inh	PERK inhibitor	Dynein inh conf
c1ccc(-c2cc(-c3nc4ccccc4[nH]3)c3ccccc3n2)cc1	i	0.53	0.04	22	-1	.
COc1ccc(-n2c(O)c(C=Nc3ccccc3)c3ccccc3c2=O)cc1OC	.	0.39	-0.14	.	1	.
COc1ccc(Nc2ccccc2N)cc1	i	-5.1*	-2.6	.	0	i
O=[N+]([O-])c1cc(S(=O)(=O)N2CCCCCC2)ccc1F	i	-4.4*	0.13	.	0	+
O=C(c1ccc(F)cc1)C(CN1CCOCC1)c1ccccc1 (stereo not given)	i	-6.1*	-4.3	.	0	+
Cc1ccc(Nc2nc(N3CCN(C)CC3)nc(N)c2[N+](=O)[O-])cc1C	i	-0.23	0.59	-27	0	.
CN(C)C=Nc1nonc1-c1ccccc1	.	-0.35	-0.78	.	2	.
C#CC(=O)N(c1ccc(OC)c(OC)c1)C(C(=O)NC1CCCC1)c1cccs1 (stereo not given)	i	-4.7*	-0.42	-212	-1	+
COc1ccc(C2C(C(C)=O)=C(C)Nc3ncnn32)cc1OC (stereo not given)	i	-0.09	.	31	1	.
COc1ccc(C(=O)n2nc(-c3ccco3)nc2SC)cc1OC	i	-4*	0.41	-169	0	i
Cc1ccc(S(=O)(=O)N2CCOCC2)cc1NC(=O)COc1ncnc2ccccc12	i	-0.59	0.19	10	1	.
CCOc1cc(/C=C2/COc3ccccc3C2=O)ccc1OCC(=O)N(C)C	i	-3.6*	-0.62	.	1	+
O=S1(=O)CC=C(CSC(=S)NC2CCS(=O)(=O)C2)C1 (stereo not given)	i	-4.8*	1.1	.	2	+
CC(C)(C)NC(=S)N/N=C\c1ccc(-c2ccc([N+](=O)[O-])cc2)o1	.	-6	.	.	1	i
CSC(SC)=C(C#N)C(=O)c1ccccc1	.	-4.8*	-0.1	.	1	+
Fc1ccc(CCNC(=S)Nc2ccc(F)c(Cl)c2)cc1	i	-0.52	-0.38	.	0	.
O=C(Nc1ccc(Oc2ccccc2)cc1)c1cnc2n(c1=O)CCS2	i	-0.37	-2.9	.	0	.
COc1cccc(/C(O)=C/c2nc3ccc(C(=O)NCCc4ccc(Cl)cc4)cc3[nH]c2=O)c1	+	-6.8	0.95	-130	1	+
COc1ccc(CCNC(=O)CCc2ccc(S(=O)(=O)NCC(C)C)cc2)cc1OC	i	-0.17	0.57	.	-1	.
COC(CN(C(=O)CCl)C(C(=O)NC1CCCCC1)c1ccc(Cl)cc1)OC (stereo not given)	i	-4.1*	.	.	0	+
CCOC(=O)C1=C(CSc2nc(-c3ccncc3)ccc2C#N)OC(N)=C(C#N)C1c1ccc(OC)cc1 (stereo not given)	i	-5.8	-0.83	0	-2	i
CCc1cc(OCCCCNCc2ccccc2)ccc1Cl	i	-6.9*	-0.08	26	0	i
COc1ccccc1NS(=O)(=O)c1cc([N+](=O)[O-])ccc1N/N=C/c1sc(N2CCOCC2)nc1-c1ccccc1	+	-12	.	.	1	i
Cc1nn(-c2ccccc2)c2sc(C(=O)OC3CCOC3=O)cc12 (stereo not given)	i	-0.59	-0.61	-12	0	.
COc1ccc(/C=C2/SC(=O)NC2=O)cc1	i	0.62	-0.19	-27	0	.
SMILES	Autophagy mod	Dynein cargo inh	Ins promoter up	INS promoter inh	PERK inhibitor	Dynein inh conf
O=c1oc(-c2ccco2)nc2ccccc12	i	-3.6*	0.6	-9	2	i
CCOc1cc(C=C(C(=O)OC)C(=O)OC)ccc1OCc1ccc([N+](=O)[O-])cc1	i	-5.7*	-0.84	57	-1	+
COc1ccc(C(=O)C(CN2CCCC2)c2ccccc2)cc1 (stereo not given)	i	-4.3*	-2	.	0	+
Cc1ccc(C(=O)Oc2oc(-c3ccco3)nc2C=Nc2ccc(Cl)cc2)cc1	i	-3.7*	1.6	-37	0	+
Cc1ccc(-n2nnnc2C(Cl)(Cl)c2nnnn2-c2ccc(C)cc2)cc1	i	-4.6*	0.93	.	1	+
CS(=O)(=O)N(CC(=O)Nc1ccc2c(c1)OCO2)c1ccc2c(c1)OCO2	i	-1.3	.	.	1	.
COc1ccc(NC(=O)C(Cl)=C(Cl)Cl)cn1	i	-4.5*	-1.5	55	0	+
O=[N+]([O-])/C=C/c1cn(Cc2ccc(F)cc2)c2ccccc12	i	-3.9*	.	-13	0	+
Cc1ccc2cc(CN(CC3CCCO3)C(=S)NCc3ccco3)c(=O)[nH]c2c1 (stereo not given)	i	-3.6*	-0.28	.	-1	i
Cc1nc([N+](=O)[O-])c(Br)n1Cc1ccccc1	.	-5.9*	-0.81	.	1	+
Cc1ccnc(SCc2cc(=O)c(OC(=O)c3cc([N+](=O)[O-])ccc3Cl)co2)n1	i	-4.7*	0.16	-11	1	+
O=C(Oc1oc(-c2ccco2)nc1C=Nc1ccccc1)c1ccoc1	i	-4*	-0.25	.	0	+
O=C1CC(C2CCCO2)C(=O)N1c1ccc(Cl)c(Cl)c1 (stereo not given)	i	-1.3	-0.57	.	1	.
CCOn1c(=O)c(-c2ccc(OC)c(OC)c2)[n+]([O-])c2ccccc21	i	-3.7*	.	-37	-1	i
O=C(COc1ccc(Cl)cc1)NCc1nnc(SCC(=O)Nc2ccccc2)o1	i	1.1	0.06	-25	-1	.
O=C(NCCCO)C(=O)NCc1ccncc1	i	-1	0.2	.	1	.
Cc1ccc(C(C[N+](=O)[O-])n2nc(C)cc2C)cc1 (stereo not given)	i	-5.3*	-0.24	18	1	i
O=S(=O)(Nc1ccc(Cl)cc1)c1ccc2c(c1)CCO2	.	-0.45	-0.98	.	0	.
Cc1ccc2nc(C)c3c(c2c1)SCC3	.	0.3	-0.25	.	0	.
CCN(c1ccccc1)S(=O)(=O)c1ccc(Cl)c(NC(=O)CN2C(=O)NC3(CCCC3)C2=O)c1	.	-1	0.12	.	0	.
O=C(/C=C/c1ccc(O)c(O)c1)c1ccccc1O	.	-5.4*	-1.5	.	0	+
